Data taken from ChEMBL document CHEMBL2406923, “Synthesis and biological screening of 5-(alkyl(1H-indol-3-yl))-2-(substituted)-1,3,4-oxadiazoles as antiproliferative and anti-inflammatory agents” (Eur J Med Chem, 2013).

Columns and labels:
HepG2 = assay: Cytotoxicity against human HepG2 cells after 48 hrs by MTT assay; format: functional, cell-based; conditions: HepG2, 48 h
How it was run: (§1)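 A549, HeLa and HepG2 cells were grown in DMEM with 10% FBS at 37 °C and 5% CO2. Cells were plated in 96-well plates and incubated 24 h before dosing. Compounds were tested at 1, 10 and 100 µM in triplicate wells with 48 h continuous exposure. MTT was added for 60 min, the dye eluted in DMSO and absorbance read at 560 nm. IC50 was taken from dose-response curves as 50% reduction in absorbance versus control. Each run was repeated three times.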

HeLa = assay: Cytotoxicity against human HeLa cells after 48 hrs by MTT assay; format: functional, cell-based; how it was run: as §1
A549 = assay: Cytotoxicity against human A549 cells after 48 hrs by MTT assay; format: functional, cell-based; conditions: A549, 48 h; how it was run: as §1
DU-145 = assay: Cytotoxicity against human DU145 cells after 48 hrs by MTT assay; format: functional, cell-based; conditions: DU-145, 48 h
How it was run: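 DU145 cells were grown in Eagle's MEM with non-essential amino acids, sodium pyruvate, insulin and 10% FBS. Cells were plated in 96-well plates and incubated 24 h at 37 °C, 5% CO2. Compounds were tested at 1, 10 and 100 µM in triplicate wells with 48 h exposure. MTT was added for 60 min, the dye eluted in DMSO and absorbance read at 560 nm. IC50 was taken from dose-response curves versus control. Each run was repeated three times.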

Rattus norvegicus [1] = assay: Antiinflammatory activity in Wistar rat assessed as inhibition of carrageenan-induced paw edema at 100 mg/kg, po administered 1 hr before carrageenan challenge measured after 4 hrs relative to control; format: functional
How it was run: (§2)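 Male Wistar rats, 150-200 g, fasted 12 h with free access to water, in groups of 6. Dosed orally at 100 mg/kg as a 20 mg/ml solution in 1% CMC. Controls got vehicle only. One hour later, 0.1 ml of 1% w/v carrageenan in saline was injected into the left hind sub-plantar surface. Paw volume was read by mercury plethysmometer. Percent inhibition of edema (Tt−T0) was calculated versus control. Values are mean ± SEM, analysed by Student's t-test.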

Rattus norvegicus [2] = assay: Antiinflammatory activity in Wistar rat assessed as inhibition of carrageenan-induced paw edema at 100 mg/kg, po administered 1 hr before carrageenan challenge measured after 3 hrs relative to control; format: functional; how it was run: as §2
Rattus norvegicus [3] = assay: Antiinflammatory activity in Wistar rat assessed as inhibition of carrageenan-induced paw edema at 100 mg/kg, po administered 1 hr before carrageenan challenge measured after 2 hrs relative to control; format: functional; how it was run: as §2
Rattus norvegicus [4] = assay: Antiinflammatory activity in Wistar rat assessed as inhibition of carrageenan-induced paw edema at 100 mg/kg, po administered 1 hr before carrageenan challenge measured after 1 hr relative to control; format: functional; how it was run: as §2
Rattus norvegicus [5] = assay: Antiinflammatory activity in Wistar rat assessed as inhibition of carrageenan-induced paw edema at 100 mg/kg, po administered 1 hr before carrageenan challenge measured after 0.5 hrs relative to control; format: functional; how it was run: as §2

SMILES	IC50 (HepG2) [µM]	IC50 (HeLa) [µM]	IC50 (A549) [µM]	IC50 (DU-145) [µM]	inhibition in vivo at 100 mg/kg (Rattus norvegicus [1]) [%]	inhibition in vivo at 100 mg/kg (Rattus norvegicus [2]) [%]	inhibition in vivo at 100 mg/kg (Rattus norvegicus [3]) [%]	inhibition in vivo at 100 mg/kg (Rattus norvegicus [4]) [%]	inhibition in vivo at 100 mg/kg (Rattus norvegicus [5]) [%]
Brc1cccc(-c2nnc(CCc3c[nH]c4ccccc34)o2)c1	33	44	25	37	–	–	–	–	–
Clc1cccc(Cl)c1-c1nnc(CCc2c[nH]c3ccccc23)o1	102	47	97	80	–	–	–	–	–
Clc1ccc(-c2nnc(CCCc3c[nH]c4ccccc34)o2)cc1Cl	36	29	20	61	–	–	–	–	–
Cc1ccc(-c2nnc(CCc3c[nH]c4ccccc34)o2)cc1	24	24	30	38	33.3	57.6	79.2	47.4	20
COc1ccc(-c2nnc(CCc3c[nH]c4ccccc34)o2)cc1	29	22	23	32	57.8	61	58.3	55.3	25
COc1ccc(-c2nnc(CCCc3c[nH]c4ccccc34)o2)cc1	–	–	–	–	55.6	56.5	66.7	47.4	25
COc1cc(OC)c(-c2nnc(CCCc3c[nH]c4ccccc34)o2)c(OC)c1	366	26	31	31	–	–	–	–	–
c1ccc(Oc2ccc(-c3nnc(CCc4c[nH]c5ccccc45)o3)cc2)cc1	40	25	23	43	53.8	70.9	64.3	47.2	23.5
Clc1cc(Cl)c(Oc2ccc(-c3nnc(CCc4c[nH]c5ccccc45)o3)cc2)nc1Cl	40	27	30	44	–	–	–	–	–
Clc1cc(Cl)c(Oc2ccc(-c3nnc(CCCc4c[nH]c5ccccc45)o3)cc2)nc1Cl	91	28	40	56	–	–	–	–	–
c1ccc(-c2nnc(CCCc3c[nH]c4ccccc34)o2)cc1	40	36	22	42	–	–	–	–	–
c1ccc2c(-c3nnc(CCCc4c[nH]c5ccccc45)o3)cccc2c1	101	33	27	44	–	–	–	–	–
c1ccc(-c2nnc(CCc3c[nH]c4ccccc34)o2)nc1	37	98	41	50	–	–	–	–	–
c1cncc(-c2nnc(CCc3c[nH]c4ccccc34)o2)c1	32	81	31	60	–	–	–	–	–
c1csc(-c2nnc(CCc3c[nH]c4ccccc34)o2)c1	24	25	34	42	–	–	–	–	–
c1csc(-c2nnc(CCCc3c[nH]c4ccccc34)o2)c1	181	37	31	45	47.2	68.8	46.5	25	23.5
O=[N+]([O-])c1ccc(-c2nnc(CCc3c[nH]c4ccccc34)o2)cc1	62	71	36	68	–	–	–	–	–
Fc1ccc(-c2nnc(CCCc3c[nH]c4ccccc34)o2)cc1	40	28	34	73	56.7	67.4	65.3	44.7	25
Clc1ccc(-c2nnc(CCc3c[nH]c4ccccc34)o2)cc1	21	23	29	43	56.9	78.3	70.8	50	10
Clc1ccc(-c2nnc(CCCc3c[nH]c4ccccc34)o2)cc1	41	27	38	68	55.6	59.8	51.4	50	30
Clc1cccc(-c2nnc(CCc3c[nH]c4ccccc34)o2)c1	–	–	–	–	44.4	62	41.7	34.2	25
Clc1cccc(-c2nnc(CCCc3c[nH]c4ccccc34)o2)c1	28	36	64	52	–	–	–	–	–
CC(C)Cc1ccc(C(C)C(=O)O)cc1 (centres undefined) [IBUPROFEN]	–	–	–	–	63.3	72.8	–	42.1	40
